Laboratory results from BindingDB's records for doi:10.1016/j.ejmech.2013.05.047 (Chulalongkorn University, 2013).

Tests used:
[1] = molecular target: T1, Lysosomal alpha-glucosidase (Rattus norvegicus, UniProt Q6P7A9); experiment: Inhibition of rat intestine maltase using maltose as substrate incubated for 10 mins prior to substrate addition measured after 40 mins by glucose oxidase colorimetric method
In short: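 Crude intestinal enzyme supernatant (12,000 g, 30 min) preincubated with test compound (1 mg/mL, 10 µL) at 37 C for 10 min. Substrate in 0.1 M phosphate buffer pH 6.9 was then added: maltose 0.58 mM for maltase, sucrose 20 mM for sucrase. Incubated 40 min at 37 C, stopped by heating at 80 C for 15 min. Released glucose measured by the glucose oxidase kit. % inhibition = [(A0 − A1)/A0] × 100.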

[2] = molecular target: T1, Lysosomal alpha-glucosidase; experiment: Competitive inhibition of rat intestine maltase using maltose as substrate by Lineweaver-Burk plot analysis
In short: (§1)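 Same maltase/sucrase reactions, with activity held at 0.45 (maltase) and 0.09 (sucrase) U/mg protein. Inhibitor 0 to 20.4 mM against substrate 1.0 to 20.0 mM. Vmax and Km obtained from Lineweaver–Burk intercepts and slopes. Ki (EI) from a secondary plot of slope versus inhibitor concentration; Ki′ (ESI) from a secondary plot of intercept versus inhibitor concentration.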

[3] = molecular target: T1, Lysosomal alpha-glucosidase; experiment: Non-competitive inhibition of rat intestine maltase using maltose as substrate by Lineweaver-Burk plot analysis; in short: as §1

T1 sequence (Q6P7A9 whole entry): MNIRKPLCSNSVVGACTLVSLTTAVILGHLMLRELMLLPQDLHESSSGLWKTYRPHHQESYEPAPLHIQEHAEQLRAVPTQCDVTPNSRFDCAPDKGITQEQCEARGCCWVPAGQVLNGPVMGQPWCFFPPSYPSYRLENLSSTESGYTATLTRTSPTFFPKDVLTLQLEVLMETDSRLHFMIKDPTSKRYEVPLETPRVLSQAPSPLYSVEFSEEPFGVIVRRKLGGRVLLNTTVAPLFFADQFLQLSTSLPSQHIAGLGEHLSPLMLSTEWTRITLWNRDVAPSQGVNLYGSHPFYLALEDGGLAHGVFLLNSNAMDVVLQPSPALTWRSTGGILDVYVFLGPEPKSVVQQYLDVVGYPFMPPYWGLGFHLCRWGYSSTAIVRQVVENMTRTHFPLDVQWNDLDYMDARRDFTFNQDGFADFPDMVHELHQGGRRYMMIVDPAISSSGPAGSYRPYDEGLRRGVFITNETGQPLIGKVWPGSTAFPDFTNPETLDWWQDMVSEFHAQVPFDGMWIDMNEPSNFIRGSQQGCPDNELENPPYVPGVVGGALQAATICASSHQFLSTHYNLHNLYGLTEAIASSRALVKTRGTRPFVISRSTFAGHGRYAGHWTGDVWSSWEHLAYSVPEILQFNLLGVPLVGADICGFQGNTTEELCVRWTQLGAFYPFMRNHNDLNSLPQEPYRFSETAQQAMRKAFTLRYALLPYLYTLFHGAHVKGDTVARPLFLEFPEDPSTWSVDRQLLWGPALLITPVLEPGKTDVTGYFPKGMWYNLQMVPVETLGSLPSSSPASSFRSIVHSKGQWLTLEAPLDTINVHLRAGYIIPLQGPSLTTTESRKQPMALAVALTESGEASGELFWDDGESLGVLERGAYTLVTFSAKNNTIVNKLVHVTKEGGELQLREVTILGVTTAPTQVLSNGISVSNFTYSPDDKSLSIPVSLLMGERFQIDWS

IC50 [1]	Ki [2]	Ki [3]	Compound
5.31 µM	23.8 µM	64.5 µM	O=C(/C=C/c1ccc(O)c(O)c1)O[C@@H]1C[C@@H](O)[C@H](O)[C@@H](O)[C@H]1O
367 µM			COc1ccc(/C=C/C(=O)O[C@H]2C[C@@H](O)[C@H](O)[C@@H](O)[C@H]2O)cc1O
21.1 µM			COc1cc(/C=C/C(=O)O[C@H]2C[C@@H](O)[C@H](O)[C@@H](O)[C@H]2O)ccc1O
51.9 µM			COc1cc(/C=C/C(=O)O[C@@H]2C[C@@H](O)[C@H](O)[C@@H](O)[C@H]2O)ccc1O
20.8 µM			COc1ccc(/C=C/C(=O)O[C@@H]2C[C@@H](O)[C@H](O)[C@@H](O)[C@H]2O)cc1O
497 µM			O=C(/C=C/c1ccc(O)c(O)c1)O[C@H]1C[C@@H](O)[C@H](O)[C@@H](O)[C@H]1O
34.7 µM			O=C(O)/C=C/c1ccc(O)c(O)c1 [3,4-Dihydroxycinnamate, XVII]
